# Measured values: ChEMBL document CHEMBL2069215, “Synthesis and biological evaluation of novel triazoles and isoxazoles linked 2-phenyl benzothiazole as potential anticancer agents” (Bioorg Med Chem Lett, 2012)
# Active and inactive are the calls of the source. No cut-off for these calls is given here.
# Assays:
# A549 = test: Cytotoxicity against human A549 cells after 24 hrs by MTT assay; type: functional, cell-based; details: A549, 24 h
# Summary of the method: (§1)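 A549 lung adenocarcinoma, Colo-205 colon and MCF-7 breast carcinoma cells were exposed to compounds at 1 to 64 µM for 24 h. Viability was read by MTT assay, and IC50 values were derived from it.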
# MCF7 = test: Cytotoxicity against human MCF7 cells after 24 hrs by MTT assay; type: functional, cell-based; details: MCF7, 24 h; summary of the method: as §1
# MCF-10A = test: Cytotoxicity against human MCF10A cells after 24 hrs by MTT assay; type: cell-based
# COLO 205 [1] = test: Cytotoxicity against human COLO205 cells after 24 hrs by MTT assay; type: functional, cell-based; details: COLO 205, 24 h; summary of the method: as §1
# COLO 205 [2] = test: Cell cycle arrest in human COLO205 cells assessed as accumulation at G1 phase at 16 uM after 24 hrs by FACS analysis (reference value: 71.02 +/- 1.00%); type: functional
# Summary of the method: (§2)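 Colo-205 human colon cancer cells were exposed to 8 or 16 µM for 24 h alongside untreated controls. They were then analysed by flow cytometry (FACS) for cell-cycle distribution as percent of cells in G0, G1, S and G2/M. The G0 population was taken as apoptotic cells.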
# COLO 205 [3] = test: Induction of apoptosis in human COLO205 cells assessed as accumulation at G0 phase at 8 uM after 24 hrs by FACS analysis (reference value: 2.28%); type: functional; summary of the method: as §2
# COLO 205 [4] = test: Cell cycle arrest in human COLO205 cells assessed as accumulation at G2/M phase at 16 uM after 24 hrs by FACS analysis (reference value: 23.09 +/- 1.01%); type: functional; summary of the method: as §2
# COLO 205 [5] = test: Induction of apoptosis in human COLO205 cells assessed as accumulation at G0 phase at 16 uM after 24 hrs by FACS analysis (reference value: 2.28%); type: functional; summary of the method: as §2
# COLO 205 [6] = test: Cell cycle arrest in human COLO205 cells assessed as accumulation at G2/M phase at 8 uM after 24 hrs by FACS analysis (reference value: 23.09 +/- 1.01%); type: functional; summary of the method: as §2
# COLO 205 [7] = test: Cell cycle arrest in human COLO205 cells assessed as accumulation at S phase at 16 uM after 24 hrs by FACS analysis (reference value: 3.56 +/- 0.40%); type: functional; summary of the method: as §2
# COLO 205 [8] = test: Cell cycle arrest in human COLO205 cells assessed as accumulation at G1 phase at 8 uM after 24 hrs by FACS analysis (reference value: 71.02 +/- 1.00%); type: functional; summary of the method: as §2
# COLO 205 [9] = test: Cell cycle arrest in human COLO205 cells assessed as accumulation at S phase at 8 uM after 24 hrs by FACS analysis (reference value: 3.56 +/- 0.40%); type: functional; summary of the method: as §2
# COLO 205 [10] = test: Induction of apoptosis in human COLO205 cells assessed as increase in PARP expression at 8 uM after 24 hrs by Western blot analysis; type: functional, cell-based
# Summary of the method: (§3)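 Colo-205 cells were treated at 8 or 16 µM for 24 h and lysed. Western blots of the lysates were probed with antibodies to procaspase-8, procaspase-9, active caspase-3 and cleaved (active) PARP.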
# COLO 205 [11] = test: Induction of apoptosis in human COLO205 cells assessed as increase in caspase 3 expression at 8 uM after 24 hrs by Western blot analysis; type: functional, cell-based; summary of the method: as §3
# COLO 205 [12] = test: Induction of apoptosis in human COLO205 cells assessed as degradation of procaspase 9 at 8 uM after 24 hrs by Western blot analysis; type: functional, cell-based; summary of the method: as §3
# COLO 205 [13] = test: Induction of apoptosis in human COLO205 cells assessed as degradation of procaspase 8 at 8 uM after 24 hrs by Western blot analysis; type: functional, cell-based; summary of the method: as §3
Structure (SMILES),IC50 (A549) [µM],IC50 (MCF7) [µM],IC50 (MCF-10A) [µM],IC50 (COLO 205 [1]) [µM],Activity (COLO 205 [2]) [%],Activity (COLO 205 [3]) [%],Activity (COLO 205 [4]) [%],Activity (COLO 205 [5]) [%],Activity (COLO 205 [6]) [%],Activity (COLO 205 [7]) [%],Activity (COLO 205 [8]) [%],Activity (COLO 205 [9]) [%],Activity (COLO 205 [10]),Activity (COLO 205 [11]),Activity (COLO 205 [12]),Activity (COLO 205 [13])
COc1cc(-c2cc(COc3ccccc3-c3nc4ccccc4s3)on2)cc(OC)c1OC,22.9,25.6,42.9,17.5,–,–,–,–,–,–,–,–,–,–,–,–
FC(F)(F)C(F)(F)C(F)(F)C(F)(F)C(F)(F)C(F)(F)CCn1cc(COc2ccccc2-c2nc3ccccc3s2)nn1,15.1,19.8,35.1,14.2,61.36,2.72,22.3,11.91,20.53,4.42,73.66,3.09,–,–,–,–
Cc1ccc(-c2cc(COc3ccccc3-c3nc4ccccc4s3)on2)cc1,16.4,27.5,26.4,14.2,–,–,–,–,–,–,–,–,–,–,–,–
Fc1ccc(-n2cc(COc3ccccc3-c3nc4ccccc4s3)nn2)cc1,23.3,26.2,33.3,18.9,–,–,–,–,–,–,–,–,–,–,–,–
Clc1ccc(-c2cc(COc3ccccc3-c3nc4ccccc4s3)on2)cc1,18.8,23.8,38.8,16.4,–,–,–,–,–,–,–,–,–,–,–,–
Brc1ccc(-c2cc(COc3ccccc3-c3nc4ccccc4s3)on2)cc1,19.2,20,29.2,16.4,–,–,–,–,–,–,–,–,–,–,–,–
FC(F)(F)C(F)(F)C(F)(F)C(F)(F)C(F)(F)C(F)(F)C(F)(F)C(F)(F)CCn1cc(COc2ccccc2-c2nc3ccccc3s2)nn1,13.1,19.2,33.1,12.2,46.57,3.3,15.18,34.45,20.22,3.79,72,4.43,–,–,–,–
FC(F)(F)Oc1ccc(-c2cc(COc3ccccc3-c3nc4ccccc4s3)on2)cc1,23.9,26.6,43.9,19.9,–,–,–,–,–,–,–,–,–,–,–,–
COc1ccc(-c2cc(COc3ccccc3-c3nc4ccccc4s3)on2)cc1,24.1,22.1,34.1,20.7,–,–,–,–,–,–,–,–,–,–,–,–
FC(F)(F)c1cccc(-n2cc(COc3ccccc3-c3nc4ccccc4s3)nn2)c1,11.1,18.9,31.1,10.8,45.77,4.02,10.67,40.7,21.68,2.68,70.91,3.37,Active,Active,Active,Active
Fc1ccccc1-c1cc(COc2ccccc2-c2nc3ccccc3s2)on1,22.5,23.9,42.5,18.3,–,–,–,–,–,–,–,–,–,–,–,–
Fc1ccc(-n2cc(COc3ccccc3-c3nc4ccccc4s3)nn2)cc1Cl,16.3,27.3,26.3,14.4,–,–,–,–,–,–,–,–,–,–,–,–
c1ccc(-n2cc(COc3ccccc3-c3nc4ccccc4s3)nn2)cc1,16.4,26.2,36.4,16.6,–,–,–,–,–,–,–,–,–,–,–,–
COc1ccc(-c2nc3cc(F)ccc3s2)cc1OC,15.9,20.2,25.2,13.9,52.82,4.15,15.6,27.17,22.5,4.31,70.04,3.21,–,–,–,–
